Published values pooled from the literature.
Protocols differ between the studies behind these lines.
Target: MAP kinase-activated protein kinase 3 (MAPKAPK3, Homo sapiens, UniProt Q16644)

Cc1cnc(NC2CCOCC2)nc1-n1cnc(C(=O)NC(CN)c2cc(F)cc(Cl)c2)c1 (stereo not shown)
remaining activity (enzyme activity; inhibitor; radiometric; 1 µM): 110%

CNc1cccc2cc(C(=O)Nc3ccc(C(=O)O)cc3)c(=O)[nH]c12
inhibition (enzyme activity; inhibitor; 10 µM): -3.2%

COc1cc(/C=C/C(=O)CC(=O)/C=C/c2ccc(O)c(OC)c2)ccc1O
activity vs control (enzyme activity; inhibitor; 1 µM): 76%

CCOc1cc(-c2nncn2C)ccc1Nc1ncc2cc(C)nc(NCC(C)(C)C)c2n1
inhibition (enzyme activity; inhibitor; FRET; 1 µM): < 15%

FC(F)(F)Oc1cccc(-c2cnc3ccc(-c4ccncc4)nn23)c1
activity vs control (enzyme activity; inhibitor; radiometric; 5 µM): 97%

CCN(CC)c1ccc(C2=NNC(=O)CC2C)cc1[N+](=O)[O-] (stereo not shown)
remaining activity (enzyme activity; inhibitor; 10 µM): 100%

O=C1Nc2ccc(Cl)cc2C1=Cc1cc(Cl)c(O)c(Cl)c1
remaining signal (cell-free assay; 0.5 µM): 88.4%

CNC(=O)c1cc(Oc2ccc(NC(=O)Nc3ccc(Cl)c(C(F)(F)F)c3)cc2)ccn1
inhibition (enzyme activity; inhibitor; 0.3 µM): -3%

Cc1ccc(NC(=O)c2ccc(C)c(C(F)(F)F)c2)cc1C#Cc1nn(C2CCC(O)CC2)c2ncnc(N)c12 (stereo not shown)
remaining signal (cell-free assay; 10 µM): 96%

O=C1NC(=O)c2cc(Nc3ccc(F)cc3)c(Nc3ccc(F)cc3)cc21
remaining signal (cell-free assay; 0.5 µM): 95.9%

Cc1ccc(Nc2nccc(N(C)c3ccc4c(C)n(C)nc4c3)n2)cc1S(N)(=O)=O
inhibition (enzyme activity; inhibitor; 0.3 µM): -8%

COc1cc(Nc2cnc(C#N)c(O[C@H](C)CN(C)C)n2)ncc1-c1cnn(C)c1
remaining activity (enzyme activity; inhibitor; radiometric; 10 µM): 80%

CCCCNc1ncc2c(-c3ccc(F)cc3)nn(C[C@H]3CC[C@H](N)CC3)c2n1
inhibition (target engagement in cells; inhibitor; chemoproteomics; 20 mM): 6.1%

CC(C)(C)c1nc2c(s1)c1nc(N)ncc1c1ccc(NS(=O)(=O)c3c(F)cccc3F)c(F)c12
remaining activity (enzyme activity; inhibitor; radiometric; 1 µM): 93%

COc1cc2ncnc(Nc3ccc(Oc4ccccc4)c(C)c3C)c2cc1OC
inhibition (enzyme activity; inhibitor; 1 µM): -14%

Cn1c(=O)n(-c2ccc(C(C)(C)C#N)cc2)c2c3cc(-c4cnc5ccccc5c4)ccc3ncc21
remaining activity (enzyme activity; inhibitor; 10 µM): 110%

O=C(Nc1cnn(-c2csc(C(=O)NC3COC3)c2)c1)Nc1c(F)cccc1Cl
remaining activity (enzyme activity; inhibitor; 5 µM): 95.6%

CCN(CC)CCNC(=O)c1c(C)[nH]c(/C=C2\C(=O)Nc3ccc(F)cc32)c1C
inhibition (enzyme activity; inhibitor; 10 µM): 6%

Oc1cccc(-c2nc(N3CCOCC3)c3oc4ncccc4c3n2)c1
remaining activity (enzyme activity; inhibitor; 10 µM): 100%
